In ChEMBL document CHEMBL1128507, “Design and synthesis of potent retinoid X receptor selective ligands that induce apoptosis in leukemia cells” (J Med Chem, 1995):
pEC50, pKd: −log10 of the molar value.

What was measured:
[1] = target: T1, Retinoic acid receptor RXR-beta (Mus musculus, UniProt P28704); assay: Ability to activate gene expression at Retinoic acid receptor RXR-beta was evaluated in a cotransfection assay.
T1 sequence (P28704 whole entry): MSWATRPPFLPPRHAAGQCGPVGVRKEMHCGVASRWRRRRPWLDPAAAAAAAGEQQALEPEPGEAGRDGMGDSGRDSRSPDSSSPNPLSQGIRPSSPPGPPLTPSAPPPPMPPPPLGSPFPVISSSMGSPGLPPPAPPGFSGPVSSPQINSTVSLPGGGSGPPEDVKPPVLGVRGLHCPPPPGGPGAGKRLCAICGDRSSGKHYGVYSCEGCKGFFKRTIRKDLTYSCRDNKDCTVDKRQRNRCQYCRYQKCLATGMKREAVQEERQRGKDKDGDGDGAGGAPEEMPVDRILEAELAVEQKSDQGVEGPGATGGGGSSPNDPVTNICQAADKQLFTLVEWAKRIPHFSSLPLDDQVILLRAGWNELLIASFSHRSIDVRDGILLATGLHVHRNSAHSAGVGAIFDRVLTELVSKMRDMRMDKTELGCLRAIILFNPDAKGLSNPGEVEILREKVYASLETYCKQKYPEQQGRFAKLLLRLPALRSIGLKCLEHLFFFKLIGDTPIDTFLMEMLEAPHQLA

[2] = target: T2, Retinoic acid receptor RXR-alpha (Homo sapiens, UniProt P19793); assay: Ability to activate gene expression at Retinoic acid receptor RXR-alpha was evaluated in a cotransfection assay.
T2 sequence (P19793 whole entry): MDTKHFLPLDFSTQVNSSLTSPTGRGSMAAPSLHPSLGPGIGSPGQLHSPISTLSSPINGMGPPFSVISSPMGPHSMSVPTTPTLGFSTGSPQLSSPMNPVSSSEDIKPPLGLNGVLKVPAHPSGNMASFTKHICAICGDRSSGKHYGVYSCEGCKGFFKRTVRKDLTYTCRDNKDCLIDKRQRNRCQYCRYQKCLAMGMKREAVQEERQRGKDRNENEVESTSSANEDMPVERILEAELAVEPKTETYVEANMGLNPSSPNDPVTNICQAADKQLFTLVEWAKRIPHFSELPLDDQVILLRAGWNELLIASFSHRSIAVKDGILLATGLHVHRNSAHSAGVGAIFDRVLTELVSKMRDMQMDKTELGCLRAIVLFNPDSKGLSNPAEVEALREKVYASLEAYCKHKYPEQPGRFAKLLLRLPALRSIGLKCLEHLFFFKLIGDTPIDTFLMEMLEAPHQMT

[3] = target: T1, Retinoic acid receptor RXR-beta; assay: Binding affinity to Retinoic acid receptor RXR-beta was determined in a competitive binding assay.
[4] = target: T2, Retinoic acid receptor RXR-alpha; assay: Ability to bind directly to Retinoic acid receptor RXR-alpha was evaluated in a competitive binding assay.
[5] = target: T3, Retinoic acid receptor RXR-gamma (Mus musculus, UniProt P28705); assay: Ability to activate gene expression at Retinoic acid receptor RXR-gamma was evaluated in a cotransfection assay.
T3 sequence (P28705 whole entry): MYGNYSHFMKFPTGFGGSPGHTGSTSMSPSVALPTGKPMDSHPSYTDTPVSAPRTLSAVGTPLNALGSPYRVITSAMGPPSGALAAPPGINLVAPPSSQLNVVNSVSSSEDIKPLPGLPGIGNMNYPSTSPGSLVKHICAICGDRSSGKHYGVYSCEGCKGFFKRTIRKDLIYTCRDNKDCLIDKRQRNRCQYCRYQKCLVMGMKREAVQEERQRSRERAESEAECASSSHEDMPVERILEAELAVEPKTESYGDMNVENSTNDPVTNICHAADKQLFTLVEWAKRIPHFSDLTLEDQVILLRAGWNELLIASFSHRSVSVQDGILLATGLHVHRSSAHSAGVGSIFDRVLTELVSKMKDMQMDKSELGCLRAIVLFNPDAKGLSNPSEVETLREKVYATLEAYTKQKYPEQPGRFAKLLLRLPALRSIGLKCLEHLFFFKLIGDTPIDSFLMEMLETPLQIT
How it was run: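 CV-1 cells cotransfected with the RXR-gamma receptor, using an automated 96-well format. Values are either one experiment in triplicate or the mean ± SEM of at least two experiments, each in triplicate.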

[6] = target: T3, Retinoic acid receptor RXR-gamma; assay: Binding affinity to Retinoic acid receptor RXR-gamma was evaluated in a competitive binding assay.
How it was run: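 Receptor from baculovirus. Competition binding used [3H]-9-cis-RA as the radioligand for RXRs. Kd was calculated with the Cheng-Prussof equation. Values are mean ± SEM of about three experiments, or a single experiment in triplicate.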

| Structure (SMILES) | pEC50 [1] | pEC50 [2] | pKd [3] | pKd [4] | pEC50 [5] | pKd [6] |
| --- | --- | --- | --- | --- | --- | --- |
| CC(C)=C(c1ccc(C(=O)O)cc1)c1cc2c(cc1C)C(C)(C)CCC2(C)C | 6.89 | 6.52 | 6.80 | 7.30 | 6.62 | 6.82 |
| Cc1cc2c(cc1Cc1ccc(C(=O)O)cc1)C(C)(C)CCC2(C)C | 5.92 | 6.34 | < 6.00 | < 6.00 | 6.36 | < 6.00 |
| Cc1cc2c(cc1C(C)(C)c1ccc(C(=O)O)cc1)C(C)(C)CCC2(C)C | 5.72 | 6.19 | < 6.00 | < 6.00 | 6.19 | < 6.00 |
| C=C(c1ccc(C(=O)O)cc1)c1cc2c(cc1C)CCCC2(C)C | 5.62 | 5.62 | < 6.00 | < 6.00 | 5.59 | < 6.00 |
| Cc1cc2c(cc1C(=O)c1cccc(C(=O)O)c1)C(C)(C)CCC2(C)C | < 5.00 | < 5.00 | < 6.00 | < 6.00 | < 5.00 | < 6.00 |
| Cc1cc2c(cc1C(=O)c1ccccc1C(=O)O)C(C)(C)CCC2(C)C | < 5.00 | < 5.00 | < 6.00 | < 6.00 | < 5.00 | < 6.00 |
| Cc1cc2c(cc1C(C)c1ccc(C(=O)O)cc1)C(C)(C)CCC2(C)C (configuration not stated) | 6.51 | 6.33 | 6.82 | 6.96 | 6.47 | 6.70 |
| C=C(c1ccc(C(=O)O)cc1)c1cc2c(cc1C)C(C)(C)C(C)C2(C)C (configuration not stated) | 6.55 | 6.52 | 6.54 | 6.75 | 6.30 | 6.55 |
| Cc1cc2c(cc1C1(c3ccc(C(=O)O)cc3)CC1)C(C)(C)CCC2(C)C | 7.66 | 7.59 | 7.15 | 7.34 | 7.77 | 7.60 |
| C=C(c1ccc(C(=O)O)cc1)c1cc2c(cc1C)C(C)(C)CCC2 | 6.11 | 5.92 | 6.07 | 5.94 | 6.22 | 5.76 |
| Cc1cc2c(cc1Oc1ccc(C(=O)O)cc1)C(C)(C)CCC2(C)C | 5.72 | 6.00 | 6.11 | 6.28 | 6.37 | 6.35 |
| Cc1cc2c(cc1C1(c3ccc(C(=O)O)cc3)CO1)C(C)(C)CCC2(C)C (configuration not stated) | 7.17 | 7.29 | 6.72 | 6.17 | 7.33 | 6.26 |
